Sampled rows, rich in hits. Any-hit rate of the full collection: about 1.8%.
TCR CD3 inh: human TCR-CD3 binding inhibition | 360,000 tested, 0.37% active | TAMRA-labeled TCR probe fluorescence, biochemical | inhibition, % at 9.4 µM | AID 651800; in the data active = inhibition above about 19%;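 note: recombinant mutant TCR 2C K166C tagged with TAMRA read by polarization; 0% = receptor in buffer alone and 100% = receptor with positive control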
HTRA1 inhibitor: blocks human HTRA1 serine peptidase. 340,000 tested, 0.5% active. inhibition, % at 5.96 µM. Q92743. recombinant HTRA1, FP-rhodamine activity-based probe, fluorescence polarization; in the data active = inhibition above about 36%;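 note: 0% = enzyme with DMSO and 100% = wells lacking enzyme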
SIAE inh: human SIAE inhibition, primary screen; 370,000 tested, 0.69% active; inhibition, % at 9.66 µM; AID 1053197; SIAE FP-Rh probe binding, fluorescence polarization;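 active = inhibition above a cutoff: mean of compounds within the control limits plus 3 SD of those, cut at about 17% in these data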;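 note: 0% = plate median of compound wells and 100% = probe without SIAE protein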
Tn6 DDE FP: disrupts Tn6 cyclic peptide binding to fibrin D-Dimer-E complex | P02675 | 370,000 tested, 0.21% active | Fibrin DD(E) TRITC-Tn6 fluorescence polarization displacement | inhibition, % at 8.3 µM | AID 720509;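 active = inhibition above a per-campaign cutoff: mean of compounds within control limits plus 3 SD, cut at about 15% in these data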;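 note: 0% = median of all compound wells on the plate and 100% = blocking peptide control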
Target sequence (P02675 whole entry, looked up): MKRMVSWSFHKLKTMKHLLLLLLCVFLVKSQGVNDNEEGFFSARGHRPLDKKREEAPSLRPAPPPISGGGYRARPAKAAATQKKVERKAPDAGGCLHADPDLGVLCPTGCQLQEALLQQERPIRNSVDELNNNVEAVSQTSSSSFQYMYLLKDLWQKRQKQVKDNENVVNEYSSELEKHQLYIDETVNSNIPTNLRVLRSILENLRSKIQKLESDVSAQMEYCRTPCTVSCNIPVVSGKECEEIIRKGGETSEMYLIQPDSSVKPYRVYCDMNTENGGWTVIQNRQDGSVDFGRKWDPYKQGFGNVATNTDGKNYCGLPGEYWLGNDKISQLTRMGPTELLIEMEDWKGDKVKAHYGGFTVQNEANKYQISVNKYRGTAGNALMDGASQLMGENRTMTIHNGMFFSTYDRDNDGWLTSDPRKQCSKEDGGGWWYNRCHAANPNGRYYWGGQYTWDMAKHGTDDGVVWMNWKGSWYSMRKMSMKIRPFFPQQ
mABHD4 FP: ABHD4 (mouse) inhibition, primary FP screen; 370,000 tested, 0.54% active; Q8VD66; purified mABHD4, FP-Rh probe fluorescence polarization; inhibition, % at 8.92 µM;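 active = inhibition exceeding the mean over every tested compound plus 3 SD, cut at about 30% in these data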;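 note: 0% = plate median of compound wells and 100% = S159A mutant with DMSO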
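Assay system: wild-type mouse ABHD4 protein; compound: single nominal dose of 8.92 µM, 0.89% DMSO final; schedule: 45 min + 60 min at 25 °C; measured by: FP readout, ex 525 nm / em 598 nm; evaluation: % inhibition of FP-Rh probe binding versus controls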
Tn7 DDE FP: inhibitors of Tn7 peptide binding to human fibrin DD(E); P02675; AID 720508; inhibition, % at 8.3 µM; FP displacement of FITC-Tn7 peptide from fibrin DD(E); 0% = median of compound wells per plate; 370,000 tested, 0.13% active;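 active = inhibition above the mean of compounds falling within the control limits plus 3 SD of them, cut at about 14% in these data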;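 note: 0% = plate median of compound wells and 100% = 10 µM Aha-Tn7 peptide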
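system = human fibrin DD(E) protein | quantity = DD(E) 2 µM final | medium = Tris/NaCl/CaCl2 buffer, pH 7.8 | also added = labelled Tn7 tracer, 0.1 µM | compound dosing = single point at 8.3 µM | timing = compound with protein 10 min, then 3 h after probe, room temperature | signal = FP measurement | benchmarks = Aha-Tn7 high control | repeats = one replicate per compound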
SIAE confirm: confirmation of human SIAE inhibitors | SIAE FP-Rh activity-based probe, fluorescence polarization | shares compounds with SIAE inh | inhibition, % at 9.66 µM | 2,300 tested, 13% active | AID 1117263;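 active = mean inhibition of the replicates above the hit cutoff set in the primary screen, cut at about 17% in these data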;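 note: 0% = SIAE with DMSO and probe and 100% = probe without SIAE; inhibitors lower polarization as more probe stays unbound to SIAE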
An asterisk follows results filed as active; · = not tested or not shown.

SMILES | TCR CD3 inh | HTRA1 inhibitor | SIAE inh | Tn6 DDE FP | mABHD4 FP | Tn7 DDE FP | SIAE confirm
CCOC(=O)[C@@]12CCC3=C1N(CCC3)C(=O)[C@H](CC(=O)NCc1cccc(C(F)(F)F)c1)C2 | · | · | 1.8 | -4.8 | -0.7 | 10.6 | ·
COC(=O)c1c([N+](=O)[O-])c(OC)c(OC)c(OC)c1[N+](=O)[O-] | 6.0 | -3.6 | 18.6* | 6.9 | 2.6 | 3.5 | 6.9
CN(C)c1ccc(NC2=C([N+](=O)[O-])CS(=O)(=O)C2)cc1 | 7.1 | 21.1 | 18.0* | 5.0 | 29.2 | 6.8 | 7.9
CCOc1ccc(/C=N/Nc2cc(N3CCOCC3)nc(C)n2)c(O)c1 | -11.1 | 4.7 | 31.3* | 2.2 | 8.2 | 3.6 | 26.2*
Cc1ccc(NC(=O)COC(=O)c2cc(-c3cccs3)nn2-c2ccccc2)cc1[N+](=O)[O-] | -0.6 | -4.4 | 6.3 | -1.3 | -1.7 | -6.6 | ·
CCCC(=O)Nc1ccc(-c2nc3ncccc3o2)cc1 | 5.9 | 1.6 | -2.5 | 5.9 | -0.8 | 5.2 | ·
COc1ccc(N2CCN(C(=O)c3cccc(S(=O)(=O)N4CCc5ccccc54)c3)CC2)cc1 | -2.5 | -6.5 | 90.4* | 5.7 | -0.5 | 0.1 | 8.0
CCOC(=O)C(=C1Nc2ccccc2N1)n1c(-c2cnccn2)nc2ccccc21 | 0.5 | · | 1.4 | 2.2 | 1.1 | 7.6 | ·
O=C(NCC1CCCN(C(=O)Cc2ccccc2Cl)C1)c1ccc(F)cc1 (stereo not drawn) | 11.9 | 6.1 | 8.7 | 5.0 | 4.0 | -1.8 | ·
CC(=O)NNC(=O)CCn1c2c(c3ccccc31)CCCC2 | 1.1 | 6.7 | 20.2* | -9.8 | -1.6 | -3.8 | -4.8
Cc1[nH]c2ccc(F)cc2c1CCN1C(=O)OC(C)(C)C1(C)O (stereo not drawn) | -7.3 | 9.2 | 26.4* | 0.3 | -2.7 | 1.6 | 2.6
Cc1ccc(C(=O)C(OC(=O)CCC(=O)Nc2cccc(C)c2)c2ccccc2)cc1 (stereo not drawn) | 10.6 | -7.2 | 20.8* | 7.7 | 8.4 | 0.6 | -0.9
C[C@H](O)[C@@H]1CN2CCc3c([nH]c4c(-c5ccccc5)cccc34)[C@@H]2C[C@@H]1N(C)C(=O)c1ccco1 | · | · | -0.3 | 4.2 | 4.8 | -1.8 | ·
CCCc1cc(=O)[nH]c(SCC(=O)NC2CCCc3ccccc32)n1 (stereo not drawn) | 1.4 | 4.7 | 9.9 | -1.8 | -3.3 | 3.8 | ·
CCCn1c(SC(C)C(=O)NCC2CCCO2)nc2sc(CC)cc2c1=O (stereo not drawn) | -7.8 | 1.0 | 7.3 | -4.3 | -4.0 | 2.0 | ·
Cc1nc(Cl)c(N=Cc2cccc([N+](=O)[O-])c2)c(Cl)n1 | 3.2 | 2.1 | 17.7* | -3.2 | 5.6 | -1.6 | 0.2
COc1cc(/C=N\NC(=O)c2ccc(Cn3cc(Br)c([N+](=O)[O-])n3)o2)cc(OC)c1O | 4.2 | 4.1 | 17.5* | -11.1 | 8.0 | -3.4 | 6.4
Cc1ccc(S(=O)(=O)Oc2ccccc2/C=N/N=C(N)N)cc1 | 6.4 | -6.8 | 21.4* | 4.8 | -1.8 | -5.3 | -3.9
CC(=O)Nc1cc(NC(C)=O)cc(C(=O)NCC2(N3CCOCC3)CCCCC2)c1 | 2.9 | 0.9 | 21.4* | 3.2 | 3.4 | 3.8 | -2.9
CN(C)c1ccc(NC(=O)c2cn(-c3ccccc3)nc2-c2cccs2)cc1 | 2.1 | 6.7 | 24.8* | -13.7 | 10.1 | 5.9 | 18.6*
O=C(CCC(=O)N/N=C/c1ccc(Br)s1)NCc1ccccc1 | 3.1 | -2.4 | 6.9 | -2.9 | 4.5 | 2.3 | ·
CC(=O)NCCC(=O)Nc1sc2c(c1-c1nc3ccccc3[nH]1)CCCC2 | 4.6 | -2.8 | 10.8 | 3.9 | 7.0 | 8.5 | ·
C/C(Cl)=C/Cn1c(NCCCn2ccnc2)nc2c1c(=O)[nH]c(=O)n2C | -6.6 | 6.6 | 6.0 | -4.6 | -2.1 | 0.0 | ·
CC(=O)c1c(C)[nH]c(C(=O)NCc2ccc(F)cc2)c1C | 1.8 | -6.9 | -0.2 | -7.7 | 1.1 | 4.5 | ·
Nc1ccc2nc(-c3ccccn3)[nH]c2c1 | 1.2 | 27.4 | 51.5* | -19.2 | 11.4 | -10.4 | 8.5
SMILES | TCR CD3 inh | HTRA1 inhibitor | SIAE inh | Tn6 DDE FP | mABHD4 FP | Tn7 DDE FP | SIAE confirm
COc1ccc(NC(=O)C[C@H]2C(=O)N(c3ccc(OC)cc3)C[C@@H]2c2ccc(Br)cc2)cc1 | 0.6 | -38.0 | -0.7 | -0.4 | -1.1 | 6.2 | ·
Cc1cc2ccccc2n1CCNC(=O)c1ccccc1 | 5.5 | 6.9 | -1.7 | 14.8 | 9.4 | 0.3 | ·
COc1cc(/C=N/NC(=O)c2ccc(Cn3cc([N+](=O)[O-])cn3)o2)cc(Br)c1O | 9.5 | 4.6 | 4.9 | -1.8 | 6.5 | -0.3 | ·
O=C(CCNC(=O)c1ccc(Br)cc1)Nc1ncccc1O | 6.0 | 2.5 | 23.5* | 4.8 | -4.2 | -3.0 | 6.5
Nc1c(-c2ccccc2)nc2ncccn12 | 6.1 | · | 1.7 | 7.4 | 0.6 | 7.2 | ·
CC(C)Oc1ccc(C(CC(=O)NCCCN(C)C)c2ccc(F)cc2)cc1 (stereo not drawn) | 2.5 | 0.2 | -1.7 | 7.3 | -3.0 | -0.3 | ·
Cc1ccc(Cn2c(C)c3cnn(CC(=O)NC4CCCC4)c(=O)c3c2C)cc1 | -0.4 | -1.9 | 0.5 | -2.7 | 3.9 | -5.4 | ·
O=[N+]([O-])c1ccc(-c2ccc(C=Nc3cccc4ccccc34)o2)cc1 | -1.2 | -0.1 | -1.1 | 9.2 | 14.3 | 5.4 | ·
O=C(CCc1ccccc1)Nc1cccc(S(=O)(=O)N2CCOCC2)c1 | -1.8 | 7.4 | 24.7* | -0.2 | 2.4 | 4.0 | -9.7
COc1ccc(CC(C(=O)Nc2ccc(OC)cc2)c2nn[nH]n2)cc1 (stereo not drawn) | -9.1 | 2.2 | 25.6* | -7.2 | -6.4 | -4.7 | 0.5
CC(C(=O)NCc1cccs1)N1CCN(S(=O)(=O)c2ccc3c(c2)OCCCO3)CC1 (stereo not drawn) | 3.2 | -3.2 | 2.7 | -3.4 | 1.3 | 6.0 | ·
CN(C)CCNC(=O)C1CCN(S(=O)(=O)c2ccc3ccccc3c2)CC1 | 6.5 | -3.2 | -11.4 | 3.9 | 4.4 | -5.9 | ·
NC(=S)Nc1cc2ccccc2c2ccccc12 | 1.4 | -10.1 | 12.4 | -3.8 | 0.7 | -0.1 | ·
COc1ccc(N2CC(C(=O)NCc3ccccc3)CC2=O)cc1 (stereo not drawn) | 4.0 | 0.1 | -3.9 | 1.2 | 11.0 | -4.0 | ·
COc1ccccc1CNS(=O)(=O)c1ccc(-n2cnnn2)c(OC)c1 | 4.2 | 5.0 | 8.7 | 4.7 | 0.1 | -1.1 | ·
Cc1ccc(-c2cc(C(=O)NN=Cc3cc(Br)ccc3O)[nH]n2)cc1C | · | · | -1.8 | -5.1 | 2.1 | 0.8 | ·
